ChEMBL document CHEMBL1133747, “A rational approach to the design and synthesis of a new bradykinin B(1) receptor antagonist” (J Med Chem, 2000)
Calls of active or inactive are those of the source. The calls are words filed in the database; no cut-off is given here. Square brackets hold non-standard residues; d marks the D form. Peptide text beside a SMILES is read from it. ξ: configuration not given here. Oic(3aξ,7aξ) = O=C(O)[C@@H]1CC2CCCCC2N1; Tic = O=C(O)[C@@H]1Cc2ccccc2CN1; Aun = NCCCCCCCCCCC(=O)O

Legend:
B2 bradykinin receptor = molecular target: T1, B2 bradykinin receptor (Homo sapiens, UniProt P30411); assay: Binding affinity towards human cloned B2 receptor was determined using [3H]BK as radioligand
T1 sequence (P30411 whole entry): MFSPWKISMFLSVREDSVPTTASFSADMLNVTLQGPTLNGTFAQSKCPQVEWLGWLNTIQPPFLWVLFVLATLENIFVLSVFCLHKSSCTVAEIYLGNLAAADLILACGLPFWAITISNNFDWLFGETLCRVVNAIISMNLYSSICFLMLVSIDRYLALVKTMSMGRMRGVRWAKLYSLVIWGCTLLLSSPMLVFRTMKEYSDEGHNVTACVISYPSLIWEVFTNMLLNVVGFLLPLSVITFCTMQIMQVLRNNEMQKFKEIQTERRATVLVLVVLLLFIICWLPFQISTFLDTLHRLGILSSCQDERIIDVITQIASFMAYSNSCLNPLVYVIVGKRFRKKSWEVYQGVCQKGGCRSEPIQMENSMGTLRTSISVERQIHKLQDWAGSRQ

B1 bradykinin receptor = molecular target: T2, B1 bradykinin receptor (Homo sapiens, UniProt P46663); assay: Binding affinity towards human cloned B1 receptor was determined using [3H][des-Arg10-Leu9]-kallidin as radioligand
T2 sequence (P46663 whole entry): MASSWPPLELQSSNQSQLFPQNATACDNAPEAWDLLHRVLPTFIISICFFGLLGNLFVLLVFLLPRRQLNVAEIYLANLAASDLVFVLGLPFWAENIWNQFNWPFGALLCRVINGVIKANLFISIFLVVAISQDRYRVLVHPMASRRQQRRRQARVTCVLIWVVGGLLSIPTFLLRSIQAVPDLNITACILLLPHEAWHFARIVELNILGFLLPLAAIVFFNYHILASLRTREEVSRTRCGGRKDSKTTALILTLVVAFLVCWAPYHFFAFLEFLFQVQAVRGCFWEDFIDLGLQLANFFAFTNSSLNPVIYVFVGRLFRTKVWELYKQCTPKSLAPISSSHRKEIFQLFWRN

Homo sapiens = species: Homo sapiens; assay: Competitive inhibition of the contraction of the human umbilical vein induced by the potent B1 receptor agonist [des-Arg10]-kallidin; assay type: functional; settings: read-out: pA2 (converted)
How it was run: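 Human umbilical vein rings (3-4 mm) incubated overnight at 37 °C in Krebs (B1 induction), then set in organ baths at 37 °C, 95% O2/5% CO2, stretched to 1 g. Antagonist or vehicle 15 min before [des-Arg10]-kallidin concentration-response curve (one per ring), expressed as % of 1 µM U46619 maximal contraction.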

[1] = molecular target: T3, B2 bradykinin receptor (Homo sapiens) (UniProt P30411); assay: Binding affinity towards human cloned B2 receptor was determined using [3H]BK as radioligand; Inactive
T3 sequence (whole entry): T1 sequence (P30411 whole entry)

[2] = molecular target: T4, B1 bradykinin receptor (Homo sapiens) (UniProt P46663); assay: Binding affinity towards human cloned B1 receptor was determined using [3H][des-Arg10-Leu9]-kallidin as radioligand; No significant affinity at 10E-5 M
T4 sequence (whole entry): T2 sequence (P46663 whole entry)

[3] = molecular target: T4, B1 bradykinin receptor (Homo sapiens); assay: Binding affinity towards human cloned B1 receptor was determined using [3H][des-Arg10-Leu9]-kallidin as radioligand; No significant affinity at 10 uM
Rattus norvegicus = species: Rattus norvegicus; assay: Compound was tested for antagonist activity on rat ileum longitudinal smooth muscle; assay type: functional; settings: read-out: pA2 (converted)

| SMILES | NA [1] | NS [3] | also measured |
| --- | --- | --- | --- |
| NCCCC[C@H](N)C(=O)N[C@@H](CCCN=C(N)N)C(=O)N1CCC2(CC1)C(=O)N(CC(=O)N[C@@H](CO)C(=O)N[C@@H]1CSc3ccccc3N(CC(=O)O)C1=O)CN2CCc1ccccc1 |  |  | Ki (B2 bradykinin receptor): 11900 nM; Ki (B1 bradykinin receptor): 24.1 nM; Kb (Homo sapiens): 794 nM |
| NCCCC[C@H](N)C(=O)N[C@@H](CCCN=C(N)N)C(=O)N1CCC2(CC1)C(=O)N(CC(=O)N[C@@H](CO)C(=O)N[C@@H]1CSc3ccccc3N(CC(=O)O)C1=O)CN2CCC1Cc2ccccc2C1 | inactive |  | NS [2]: inactive |
| C[C@H](NC(=O)[C@@H](N)CCCCN)C(=O)N1CCC2(CC1)C(=O)N(CC(=O)N[C@@H](CO)C(=O)N[C@@H]1CSc3ccccc3N(CC(=O)O)C1=O)CN2CCc1ccccc1 | inactive | inactive |  |
| NC(N)=NCCC[C@H](NC(=O)[C@@H](N)CCCN=C(N)N)C(=O)NCCCCCCCCCCC(=O)N[C@@H](CO)C(=O)N1Cc2ccccc2C[C@H]1C(=O)N1C2CCCCC2C[C@H]1C(=O)O (stereo partly specified) (H-RR[Aun]S[Tic][Oic(3aξ,7aξ)]-OH) |  |  | Kb (Rattus norvegicus): 79.4 nM |
| C[C@H](N)C(=O)N[C@@H](CCCN=C(N)N)C(=O)N1CCC2(CC1)C(=O)N(CC(=O)N[C@@H](CO)C(=O)N[C@@H]1CSc3ccccc3N(CC(=O)O)C1=O)CN2CCc1ccccc1 | inactive | inactive |  |
| N=C(N)NCCCCC(=O)NC(CCCNC(=N)N)C(=O)N1CCC2(CC1)C(=O)N(CC(=O)NC(CO)C(=O)N[C@@H]1CSc3ccccc3N(CC(=O)O)C1=O)CN2CCc1ccccc1 (stereo partly specified) | inactive | inactive |  |
| NCCCC[C@H](N)C(=O)N[C@@H](CCCN=C(N)N)C(=O)N1CCC2(CC1)CN(CC(=O)N[C@@H]1CSc3ccccc3N(CC(=O)O)C1=O)C(=O)N2CCc1ccccc1 | inactive |  |  |
| C[C@H](NC(=O)CN1CN(CCc2ccccc2)C2(CCN(C(=O)[C@H](CCCN=C(N)N)NC(=O)[C@@H](N)CCCCN)CC2)C1=O)C(=O)N[C@@H]1CSc2ccccc2N(CC(=O)O)C1=O | inactive |  |  |
| NCCCC[C@H](N)C(=O)N[C@@H](CCCN=C(N)N)C(=O)N1CCC2(CC1)C(=O)N(CC(=O)N[C@@H](CO)C(=O)N[C@@H]1CSc3ccccc3N(CC(=O)O)C1=O)CN2c1ccccc1 | inactive |  | NS [2]: inactive |
| C[C@@H](O)[C@H](NC(=O)CN1CN(CCc2ccccc2)C2(CCN(C(=O)[C@H](CCCN=C(N)N)NC(=O)[C@@H](N)CCCCN)CC2)C1=O)C(=O)N[C@@H]1CSc2ccccc2N(CC(=O)O)C1=O | inactive |  |  |
| N=C(N)NCCCC(NC(=O)C1CCNCC1)C(=O)N1CCC2(CC1)C(=O)N(CC(=O)NC(CO)C(=O)N[C@@H]1CSc3ccccc3N(CC(=O)O)C1=O)CN2CCc1ccccc1 (stereo partly specified) | inactive | inactive |  |
| NCc1ccc(C(=O)NC(CCCN=C(N)N)C(=O)N2CCC3(CC2)C(=O)N(CC(=O)NC(CO)C(=O)N[C@@H]2CSc4ccccc4N(CC(=O)O)C2=O)CN3CCc2ccccc2)cc1 (stereo partly specified) | inactive | inactive |  |
